Paper PMC7012720 (Journal of inorganic biochemistry, 2019)
“And” between values parts separate entries of the source, which are not always exact repeats. Equal entries are not always repeated. Where two headings read alike, the source gives them in different places.

How the values were obtained:
Log = type: physicochemical; settings: for Estimated Log(Do/w) of protonation state: best fit of Figures 2–4, error +/− 0.2
How it was run: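 Modified shake-flask method in the dark, using 0.1 M acetate (pH 4.00–5.25) or 0.1 M phosphate (pH 5.8–8.0) buffer. Octanol and buffer were mutually pre-saturated for 24 h. Test compound (200 μM) in buffer-saturated octanol was stirred 1:1 with octanol-saturated buffer for 24 h at ambient temperature. The filtered aqueous phase was quantified by UV-Vis. logD = log([Ru]org/[Ru]aq), quadruplicate mean. Per-species values were fitted from pKa-based fractions.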

[1] = Mole fractions of protonation states calculated from pKa values; type: physicochemical
[2] = standard deviation in parenthesis; cited from earlier work
MDA-MD-231 (breast CSC) = settings: cited from earlier work
MCF7 (breast cancer) = settings: cited from earlier work
MCF10A (normal) = settings: cited from earlier work
HeLa (cervical cancer) = settings: cited from earlier work
[3] = read-out: IC50 light, irradiation for one hour with blue light (450 nm)

## [(bipy)2Ru(6,6’-dhbp)]^2+ [Compound 1A]
Log; Acidic Form (XA)
  Estimated Log(Do/w) of protonation state: −0.1
Log; Basic Form (XB)
  Estimated Log(Do/w) of protonation state: 1.6
Log; Monoprotic Acid
  Estimated Log(Do/w) of protonation state: 0.9
Log; orders of magnitude / log units, listed as 1
  Increase of Log(Do/w) from acidic form (XA) to basic form (XB): ~ 1.7 and 1.7
Log; pH 4.00, 0.1M Acetate Buffer
  Log(Do/w): 0.04(3)
Log; pH 5.00, 0.1M Acetate Buffer
  Log(Do/w): 0.11(2)
Log; pH 6.00, 0.1M Phosphate Buffer
  Log(Do/w): 0.57(2)
Log; pH 6.60, 0.1M Phosphate Buffer
  Log(Do/w): 1.10(2)
Log; pH 7.00, 0.1M Phosphate Buffer
  Log(Do/w): 1.18(1)
Log; pH 7.40, 0.1M Phosphate Buffer
  Log(Do/w): 1.36(1)
Log; pH 8.00, 0.1M Phosphate Buffer
  Log(Do/w): 1.39(2)
[1]; pH 6.0 to 6.6
  Proportion of monoprotic species: 80–83%
[1]; pH 7.4
  Mole fraction of acidic form (XA): ~0.003
  Mole fraction of monoprotic species: ~0.42
[2]
  pKa1: 5.26
  pKa2: 7.27
  pKa avg: 6.3
MDA-MD-231 (breast CSC); MDA-MD-231
  PI (phototoxicity index, IC50 dark / IC50 light): 3.5
MDA-MD-231 (breast CSC); read-out: IC50 dark, MDA-MD-231, dark
  IC50: 1010 µM
MDA-MD-231 (breast CSC); read-out: IC50 light, MDA-MD-231, irradiation for one hour with blue light (450 nm)
  IC50: 290 µM
MCF7 (breast cancer); MCF7
  PI (phototoxicity index, IC50 dark / IC50 light): ~1
MCF7 (breast cancer); read-out: IC50 dark, MCF7, dark
  IC50: > 500 µM
MCF7 (breast cancer); read-out: IC50 light, MCF7, irradiation for one hour with blue light (450 nm)
  IC50: > 500 µM
MCF10A (normal)
  PI (phototoxicity index, IC50 dark / IC50 light): >2.4
MCF10A (normal); read-out: IC50 dark, dark
  IC50: > 500 µM
MCF10A (normal); [3]
  IC50: 210 µM
HeLa (cervical cancer)
  PI (phototoxicity index, IC50 dark / IC50 light): 0.73
HeLa (cervical cancer); read-out: IC50 dark, dark
  IC50: 148 µM
HeLa (cervical cancer); [3]
  IC50: 202 µM
